For one data set, the system named is Cryptococcus neoformans. As to the kind of experiment: Antifungal activity against Cryptococcus neoformans ATCC 90113 assessed as inhibition of fungal growth by CLSI method. The format is functional, organism-based.
A further data set has as its system Klebsiella pneumoniae. As to the kind of experiment: Antibacterial activity against Klebsiella pneumoniae ATCC BAA1705 assessed as inhibition of bacterial growth by CLSI method. The format is functional, organism-based.
The subject of a further data set is Aspergillus fumigatus. As to the kind of experiment: Antifungal activity against Aspergillus fumigatus ATCC 1022 assessed as inhibition of fungal growth by CLSI method. The format is functional, organism-based.
In the next data set the test system is Vero. Kind of data set: Cytotoxicity against African green monkey Vero cells assessed as reduction in cell viability incubated for 48 hrs by Neutral red assay. It counts as cell-based. To be noted: chlorocebus sabaeus. The method in brief:
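VERO monkey kidney cells seeded at 25,000 cells/well and incubated 24 h to confluency. Peptide added, then a further 48 h incubation. Viability read by neutral red uptake.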

For a further data set, the system named is Candida albicans. As to the kind of experiment: Antifungal activity against Candida albicans ATCC 10231 assessed as inhibition of fungal growth by CLSI method. It counts as functional, organism-based.
For a further data set, the system named is Enterococcus. Kind of data set: Antibacterial activity against vancomycin resistant Enterococcus ATCC MP-1 assessed as inhibition of bacterial growth by CLSI method. It counts as functional, organism-based.
The next data set relates to Pseudomonas aeruginosa. Kind of data set: Antibacterial activity against Pseudomonas aeruginosa ATCC 27853 assessed as inhibition of bacterial growth by CLSI method. It counts as functional, organism-based.
In a further data set the test system is Escherichia coli. Kind of data set: Antibacterial activity against Escherichia coli ATCC 35218 assessed as inhibition of bacterial growth by CLSI method. It counts as functional, organism-based.
The test system of a further data set is Staphylococcus aureus. Kind of data set: Antibacterial activity against methicillin-resistant Staphylococcus aureus ATCC 33591 assessed as inhibition of bacterial growth by CLSI method. The format is functional, organism-based.

Converted amounts (≈) assume the structure as drawn. The source made the active and inactive calls. The calls are words filed in the database; no cut-off is given here. Where a SMILES comes first, the peptide text is derived from it. The star is where a group is joined. Boc = CC(C)(C)OC(=O)*; NHBn = c1ccc(CN*)cc1

As usually defined, the IC50 is the concentration needed to halve the response being measured. Broadly, the MIC is the lowest concentration found to suppress growth. Turning to `COC(=O)[C@H](CCCNC(=N)N)NC(=O)[C@H](Cc1c[nH]c2ccccc12)NC(=O)[C@H](Cc1c[nH]c(-c2ccc(C)cc2)n1)NC(=O)OC(C)(C)C`, the 50% inhibitory concentration (IC50) in the data set on Cryptococcus neoformans was found to be 7.66 µg/mL (≈ 10.9 µM). In addition, the MIC with Cryptococcus neoformans is over 20 µg/mL. Also, the result with Klebsiella pneumoniae, in the data set on Aspergillus fumigatus and in the data set with Candida albicans was inactive. Moreover, in the data set with Vero, the Activity was over 10 µg/mL.
Regarding `CC(C)(C)OC(=O)N[C@@H](Cc1c[nH]c(-c2ccc(-c3ccccc3)cc2)n1)C(=O)N[C@@H](Cc1c[nH]c2ccccc12)C(=O)N[C@@H](CCCNC(=N)N)C(=O)NCc1ccccc1`, the half-inhibitory concentration (IC50) in the data set on Enterococcus was 8.82 µg/mL (≈ 10.5 µM); in the data set with Cryptococcus neoformans, 2.15 µg/mL (≈ 2.56 µM); with Pseudomonas aeruginosa it was 19.8 µg/mL (≈ 23.6 µM); in the data set on Escherichia coli, over 20 µg/mL; in the data set with Staphylococcus aureus, 4.56 µg/mL (≈ 5.43 µM). In addition, the results for the MIC in the data set with Enterococcus, in the data set with Cryptococcus neoformans and in the data set with Staphylococcus aureus were 10 µg/mL (≈ 11.9 µM), 2.5 µg/mL (≈ 2.98 µM) and 10 µg/mL (≈ 11.9 µM), respectively. Further, the outcome with Klebsiella pneumoniae, in the data set with Aspergillus fumigatus and in the data set on Candida albicans was inactive. The Activity in the data set on Vero is over 10 µg/mL.
As to `Cc1ccc(-c2nc(C[C@H](NC(=O)OC(C)(C)C)C(=O)N[C@@H](Cc3c[nH]c4ccccc34)C(=O)N[C@@H](CCCNC(=N)N)C(=O)NCc3ccccc3)c[nH]2)cc1`, the IC50 with Enterococcus is over 20 µg/mL; in the data set with Cryptococcus neoformans, 4.34 µg/mL (≈ 5.59 µM); in the data set with Pseudomonas aeruginosa, over 20 µg/mL; in the data set with Escherichia coli, over 20 µg/mL; in the data set on Staphylococcus aureus, 17.5 µg/mL (≈ 22.5 µM). Besides, the values for the MIC in the data set on Cryptococcus neoformans and in the data set with Staphylococcus aureus were 5 µg/mL (≈ 6.44 µM) and 20 µg/mL (≈ 25.7 µM), respectively. Further, the result in the data set with Klebsiella pneumoniae, with Aspergillus fumigatus and in the data set on Candida albicans was inactive. Further, the Activity in the data set with Vero was over 10 µg/mL.
On to `COC(=O)[C@H](CCCNC(=N)N)NC(=O)[C@H](Cc1c[nH]c2ccccc12)NC(=O)[C@@H](N)Cc1c[nH]cn1.Cl.Cl` (H-His-Trp-Arg-OMe), for which, in the data set with Cryptococcus neoformans, the IC50 stood at 2.41 µg/mL. The MIC with Cryptococcus neoformans is 10 µg/mL. Besides, the outcome in the data set with Klebsiella pneumoniae, in the data set on Aspergillus fumigatus and with Candida albicans was inactive. Further, the Activity in the data set with Vero is over 10 µg/mL.
Take `Cl.Cl.N=C(N)NCCC[C@H](NC(=O)[C@H](Cc1c[nH]c2ccccc12)NC(=O)[C@@H](N)Cc1c[nH]c(-c2ccccc2)n1)C(=O)NCc1ccccc1`: the IC50 in the data set on Cryptococcus neoformans is 5.31 µg/mL. Moreover, the MIC with Cryptococcus neoformans came out at 10 µg/mL. Also, the result in the data set on Klebsiella pneumoniae, in the data set with Aspergillus fumigatus and with Candida albicans was inactive. Moreover, the Activity with Vero is over 10 µg/mL.
For `CCc1ccc(-c2nc(C[C@H](N)C(=O)N[C@@H](Cc3c[nH]c4ccccc34)C(=O)N[C@@H](CCCNC(=N)N)C(=O)NCc3ccccc3)c[nH]2)cc1.Cl.Cl`, the IC50 in the data set on Enterococcus is 13.5 µg/mL; with Cryptococcus neoformans it was 2.26 µg/mL; in the data set with Pseudomonas aeruginosa, over 20 µg/mL; with Escherichia coli it was over 20 µg/mL; with Staphylococcus aureus, 18.4 µg/mL. Besides, the MIC with Enterococcus was 20 µg/mL; with Cryptococcus neoformans, 10 µg/mL; in the data set on Staphylococcus aureus it was 20 µg/mL. Moreover, the result with Klebsiella pneumoniae, in the data set with Aspergillus fumigatus and with Candida albicans was inactive. Further, the Activity in the data set on Vero is over 10 µg/mL.
Consider `COC(=O)[C@H](CCCNC(=N)N)NC(=O)[C@H](Cc1c[nH]c2ccccc12)NC(=O)[C@@H](N)Cc1c[nH]c(-c2ccccc2)n1.Cl.Cl`, for which, in the data set with Cryptococcus neoformans, the half-inhibitory concentration (IC50) turned out to be 9.23 µg/mL. Also, the MIC in the data set with Cryptococcus neoformans was over 20 µg/mL. In addition, the outcome in the data set with Klebsiella pneumoniae, with Aspergillus fumigatus and in the data set with Candida albicans was inactive. Moreover, the Activity with Vero was over 10 µg/mL.
For the molecule `CC(C)(C)OC(=O)N[C@@H](Cc1c[nH]cn1)C(=O)N[C@@H](Cc1c[nH]c2ccccc12)C(=O)N[C@@H](CCCNC(=N)N)C(=O)NCc1ccccc1` (Boc-His-Trp-Arg-NHBn), the 50% inhibitory concentration (IC50) in the data set with Cryptococcus neoformans is over 20 µg/mL. Moreover, the outcome with Klebsiella pneumoniae, with Aspergillus fumigatus and in the data set with Candida albicans was inactive. Further, in the data set with Vero, the Activity is over 10 µg/mL.
For `C[C@@H]1[C@H](O)[C@@H](C)/C=C/C=C/C=C/C=C/C=C/C=C/C=C/[C@H](O[C@@H]2O[C@H](C)[C@@H](O)[C@H](N)[C@@H]2O)C[C@@H]2O[C@](O)(C[C@@H](O)C[C@@H](O)[C@H](O)CC[C@@H](O)C[C@@H](O)CC(=O)O[C@H]1C)C[C@H](O)[C@H]2C(=O)O` [AMPHOTERICIN B], the MIC with Cryptococcus neoformans worked out at 1.25 µg/mL (≈ 1.35 µM).
Turning to `COC(=O)[C@H](CCCNC(=N)N)NC(=O)[C@H](Cc1c[nH]c2ccccc12)NC(=O)[C@H](Cc1c[nH]c(-c2ccccc2)n1)NC(=O)OC(C)(C)C`, the IC50 in the data set on Cryptococcus neoformans was 8.85 µg/mL (≈ 12.9 µM). Moreover, the MIC in the data set on Cryptococcus neoformans is over 20 µg/mL. In addition, the result with Klebsiella pneumoniae, with Aspergillus fumigatus and in the data set with Candida albicans was inactive. In addition, the Activity with Vero is over 10 µg/mL.
With `COC(=O)[C@H](CCCNC(=N)N)NC(=O)[C@H](Cc1c[nH]c2ccccc12)NC(=O)[C@@H](N)Cc1c[nH]c(-c2ccc(-c3ccccc3)cc2)n1.Cl.Cl`, the IC50 was 13.2 µg/mL with Enterococcus; 1.51 µg/mL in the data set on Cryptococcus neoformans; over 20 µg/mL in the data set with Pseudomonas aeruginosa; over 20 µg/mL with Escherichia coli; 7.81 µg/mL in the data set with Staphylococcus aureus. The minimum inhibitory concentration (MIC) in the data set on Enterococcus amounted to 20 µg/mL; in the data set with Cryptococcus neoformans it was 2.5 µg/mL; with Staphylococcus aureus, 10 µg/mL. Also, the result in the data set on Klebsiella pneumoniae, in the data set with Aspergillus fumigatus and with Candida albicans was inactive. Besides, in the data set on Vero, the Activity was over 10 µg/mL.
Turning to `Cc1ccc(-c2nc(C[C@H](N)C(=O)N[C@@H](Cc3c[nH]c4ccccc34)C(=O)N[C@@H](CCCNC(=N)N)C(=O)NCc3ccccc3)c[nH]2)cc1.Cl.Cl`, the IC50 in the data set on Cryptococcus neoformans is 3.36 µg/mL. For the same molecule, the MIC with Cryptococcus neoformans stood at 5 µg/mL. The result in the data set on Klebsiella pneumoniae, in the data set on Aspergillus fumigatus and in the data set with Candida albicans was inactive. In the data set with Vero, the Activity was over 10 µg/mL.
Take `CCCCc1ccc(-c2nc(C[C@H](NC(=O)OC(C)(C)C)C(=O)N[C@@H](Cc3c[nH]c4ccccc34)C(=O)N[C@@H](CCCNC(=N)N)C(=O)NCc3ccccc3)c[nH]2)cc1`: the IC50 in the data set with Enterococcus is 7.38 µg/mL (≈ 9.01 µM); in the data set with Cryptococcus neoformans it was 1.98 µg/mL (≈ 2.42 µM); in the data set on Pseudomonas aeruginosa it was over 20 µg/mL; in the data set on Escherichia coli it was over 20 µg/mL; in the data set with Staphylococcus aureus, 9.13 µg/mL (≈ 11.1 µM). Further, the MIC in the data set on Enterococcus is 10 µg/mL (≈ 12.2 µM); in the data set on Cryptococcus neoformans it was 2.5 µg/mL (≈ 3.05 µM); with Staphylococcus aureus it was 10 µg/mL (≈ 12.2 µM). Besides, the outcome with Klebsiella pneumoniae, in the data set on Aspergillus fumigatus and in the data set with Candida albicans was inactive. In addition, the Activity with Vero was over 10 µg/mL.
Take `CCc1ccc(-c2nc(C[C@H](NC(=O)OC(C)(C)C)C(=O)N[C@@H](Cc3c[nH]c4ccccc34)C(=O)N[C@@H](CCCNC(=N)N)C(=O)OC)c[nH]2)cc1`: the IC50 with Cryptococcus neoformans turned out to be 9.66 µg/mL (≈ 13.5 µM). Besides, in the data set with Cryptococcus neoformans, the MIC is over 20 µg/mL. Also, the outcome with Klebsiella pneumoniae, in the data set with Aspergillus fumigatus and in the data set on Candida albicans was inactive. The Activity with Vero was over 10 µg/mL.
In the case of `COC(=O)[C@H](CCCNC(=N)N)NC(=O)[C@H](Cc1c[nH]c2ccccc12)NC(=O)[C@H](Cc1c[nH]c(-c2ccc(-c3ccccc3)cc2)n1)NC(=O)OC(C)(C)C`, the IC50 was 8.06 µg/mL (≈ 10.6 µM) with Cryptococcus neoformans, over 20 µg/mL in the data set on Pseudomonas aeruginosa, over 20 µg/mL in the data set on Escherichia coli and 16.3 µg/mL (≈ 21.3 µM) in the data set with Staphylococcus aureus. Further, the MIC in the data set with Cryptococcus neoformans and in the data set with Staphylococcus aureus was over 20 µg/mL throughout. Moreover, the outcome in the data set on Klebsiella pneumoniae, in the data set on Aspergillus fumigatus and with Candida albicans was inactive. In addition, in the data set on Vero, the Activity was over 10 µg/mL.
Regarding `COC(=O)[C@H](CCCNC(=N)N)NC(=O)[C@H](Cc1c[nH]c2ccccc12)NC(=O)[C@@H](N)Cc1c[nH]c(-c2ccc(C)cc2)n1.Cl.Cl`, in the data set on Cryptococcus neoformans, the IC50 was 8.98 µg/mL. The minimum inhibitory concentration (MIC) in the data set on Cryptococcus neoformans was over 20 µg/mL. Moreover, the outcome with Klebsiella pneumoniae, with Aspergillus fumigatus and with Candida albicans was inactive. For the same molecule, the Activity in the data set with Vero was over 10 µg/mL.
Consider `Cl.Cl.N=C(N)NCCC[C@H](NC(=O)[C@H](Cc1c[nH]c2ccccc12)NC(=O)[C@@H](N)Cc1c[nH]cn1)C(=O)NCc1ccccc1` (H-His-Trp-Arg-NHBn), for which the IC50 in the data set with Cryptococcus neoformans turned out to be 4.92 µg/mL. Also, the MIC in the data set on Cryptococcus neoformans came out at 10 µg/mL. In addition, the result with Klebsiella pneumoniae, in the data set on Aspergillus fumigatus and in the data set with Candida albicans was inactive. In addition, the Activity in the data set with Vero is over 10 µg/mL.
As for `CC(C)(C)OC(=O)N[C@@H](Cc1c[nH]c(-c2ccccc2)n1)C(=O)N[C@@H](Cc1c[nH]c2ccccc12)C(=O)N[C@@H](CCCNC(=N)N)C(=O)NCc1ccccc1`, in the data set on Cryptococcus neoformans, the IC50 is 7.93 µg/mL (≈ 10.4 µM). Besides, in the data set with Cryptococcus neoformans, the MIC was over 20 µg/mL. Besides, the result in the data set on Klebsiella pneumoniae, in the data set with Aspergillus fumigatus and with Candida albicans was inactive. Also, the Activity with Vero is over 10 µg/mL.

These data come from ChEMBL document CHEMBL4831482 (Eur J Med Chem, 2021).
